Assay results from ChEMBL document CHEMBL3352286, “Submonomer synthesis of azapeptide ligands of the Insulin Receptor Tyrosine Kinase domain” (Bioorg Med Chem Lett, 2014).
Starred links: 1 amine or outer side, 2 acyl side, 3 side chain; linkers in the order of their positions; H or OH if unused. Non-standard residues stand in square brackets, D forms with d. Residues, ends and D or L forms follow the SMILES beside them. azaTyr = O=C(N(Cc1ccc(O)cc1)N[*:1])[*:2]; X1 = O=C(N(Cc1ccc(O)c(O)c1)N[*:1])[*:2]; azaPhe = O=C(N(Cc1ccccc1)N[*:1])[*:2]; X3 = CC[C@H](C)N(N[*:1])C(=O)[*:2]; X2 = O=C(O)CCN(N[*:1])C(=O)[*:2]; AzaAla = CN(N[*:1])C(=O)[*:2]; azaGly = NNC(=O)O

Legend:
[1] = target: Insulin receptor (Homo sapiens) (UniProt P06213); assay: Inhibition of human active insulin receptor tyrosine kinase domain (amino acids 1005 to 1310) assessed as reduction in autophosphorylation at 400 uM using 1000 uM ATP and insulin by BCIP/NBT staining based colorimetry and immunoblotting
[2] = target: Insulin receptor (Homo sapiens) (UniProt P06213); assay: Stimulation of human active insulin receptor tyrosine kinase domain (amino acids 1005 to 1310) assessed as increase in autophosphorylation at 400 uM using 1000 uM ATP and insulin by BCIP/NBT staining based colorimetry and immunoblotting
[3] = Retention time of the compound using 2 to 90% MeOH in H2O with 0.1% FA over 15 mins by RP-LC method; assay type: physicochemical; details: 0.25 h
Procedure, shortened: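 Reversed-phase LC with UV detection at 214 nm; gradient of 2–90% MeOH in H2O containing 0.1% formic acid over 15 min; retention time in minutes.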

[4] = target: Insulin receptor (Homo sapiens) (UniProt P06213); assay: Inhibition of human active insulin receptor tyrosine kinase domain (amino acids 1005 to 1310) assessed as residual autophosphorylation level at 400 uM using 1000 uM ATP and insulin by BCIP/NBT staining based colorimetry and immunoblotting
Procedure, shortened: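 Recombinant IRTK domain (residues 1005–1310), 200 ng/mL, incubated with 1000 µM ATP and peptide ligand in reaction buffer for 20 min at 37 °C, then quenched. Samples were resolved by denaturing 10% Bis-Tris PAGE and transferred to PVDF, which was blocked overnight in 2% BSA/TBST. Blots were probed with anti-phospho-IR/IGF1R (Tyr1158/1162/1163) and an AP-conjugated goat anti-rabbit IgG, and developed colorimetrically with BCIP/NBT.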

[5] = Retention time of the compound using 2 to 90% MeCN in H2O with 0.1% FA over 15 mins by RP-LC method; assay type: physicochemical; details: 0.25 h
[6] = target: Insulin receptor (Homo sapiens) (UniProt P06213); assay: Inhibition of IRTK (unknown origin) assessed as reduction in enzyme phosphorylation at 4 mM
[7] = target: Insulin receptor (Rattus norvegicus) (UniProt P15127); assay: Inhibition of rat liver IRTK assessed as reduction in enzyme phosphorylation at 4 mM
Insulin receptor (Rattus norvegicus), sequence (P15127 27-759 limits assumed): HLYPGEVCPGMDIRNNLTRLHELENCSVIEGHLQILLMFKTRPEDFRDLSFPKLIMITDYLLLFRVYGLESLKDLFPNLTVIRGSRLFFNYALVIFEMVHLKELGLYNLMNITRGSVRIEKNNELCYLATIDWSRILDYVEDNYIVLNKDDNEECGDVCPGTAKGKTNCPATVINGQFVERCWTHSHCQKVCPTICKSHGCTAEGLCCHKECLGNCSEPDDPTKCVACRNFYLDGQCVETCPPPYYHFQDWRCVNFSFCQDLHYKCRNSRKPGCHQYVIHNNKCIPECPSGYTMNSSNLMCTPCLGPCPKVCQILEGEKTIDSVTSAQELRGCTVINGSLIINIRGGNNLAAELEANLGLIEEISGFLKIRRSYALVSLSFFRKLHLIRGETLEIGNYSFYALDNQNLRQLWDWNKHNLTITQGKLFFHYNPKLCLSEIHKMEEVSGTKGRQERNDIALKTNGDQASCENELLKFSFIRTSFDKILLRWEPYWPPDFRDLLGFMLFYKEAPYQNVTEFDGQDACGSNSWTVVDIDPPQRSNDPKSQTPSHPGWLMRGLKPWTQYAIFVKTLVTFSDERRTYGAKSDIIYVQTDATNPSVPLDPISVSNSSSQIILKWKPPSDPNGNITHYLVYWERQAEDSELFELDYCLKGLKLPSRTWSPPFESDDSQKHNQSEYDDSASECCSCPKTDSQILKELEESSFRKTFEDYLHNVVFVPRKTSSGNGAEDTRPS
Insulin receptor (Rattus norvegicus), sequence (P15127 764-1383 limits assumed): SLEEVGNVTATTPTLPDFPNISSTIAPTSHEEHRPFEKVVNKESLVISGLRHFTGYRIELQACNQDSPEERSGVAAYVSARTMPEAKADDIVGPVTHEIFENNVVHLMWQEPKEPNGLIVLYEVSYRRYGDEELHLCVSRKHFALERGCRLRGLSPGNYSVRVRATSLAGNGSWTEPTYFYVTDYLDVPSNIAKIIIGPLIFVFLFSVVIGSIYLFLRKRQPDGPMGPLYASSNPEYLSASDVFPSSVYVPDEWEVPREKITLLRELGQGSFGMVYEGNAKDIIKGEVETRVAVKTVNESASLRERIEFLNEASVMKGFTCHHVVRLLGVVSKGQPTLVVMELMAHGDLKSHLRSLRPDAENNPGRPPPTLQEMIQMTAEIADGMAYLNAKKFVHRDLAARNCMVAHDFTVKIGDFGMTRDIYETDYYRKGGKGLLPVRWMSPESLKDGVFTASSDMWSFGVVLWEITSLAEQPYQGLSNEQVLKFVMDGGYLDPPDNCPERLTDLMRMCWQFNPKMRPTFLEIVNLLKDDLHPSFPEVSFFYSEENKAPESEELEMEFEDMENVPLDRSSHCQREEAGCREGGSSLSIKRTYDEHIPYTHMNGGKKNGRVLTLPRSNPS

Insulin receptor (Homo sapiens), sequence (P06213 28-758 limits assumed): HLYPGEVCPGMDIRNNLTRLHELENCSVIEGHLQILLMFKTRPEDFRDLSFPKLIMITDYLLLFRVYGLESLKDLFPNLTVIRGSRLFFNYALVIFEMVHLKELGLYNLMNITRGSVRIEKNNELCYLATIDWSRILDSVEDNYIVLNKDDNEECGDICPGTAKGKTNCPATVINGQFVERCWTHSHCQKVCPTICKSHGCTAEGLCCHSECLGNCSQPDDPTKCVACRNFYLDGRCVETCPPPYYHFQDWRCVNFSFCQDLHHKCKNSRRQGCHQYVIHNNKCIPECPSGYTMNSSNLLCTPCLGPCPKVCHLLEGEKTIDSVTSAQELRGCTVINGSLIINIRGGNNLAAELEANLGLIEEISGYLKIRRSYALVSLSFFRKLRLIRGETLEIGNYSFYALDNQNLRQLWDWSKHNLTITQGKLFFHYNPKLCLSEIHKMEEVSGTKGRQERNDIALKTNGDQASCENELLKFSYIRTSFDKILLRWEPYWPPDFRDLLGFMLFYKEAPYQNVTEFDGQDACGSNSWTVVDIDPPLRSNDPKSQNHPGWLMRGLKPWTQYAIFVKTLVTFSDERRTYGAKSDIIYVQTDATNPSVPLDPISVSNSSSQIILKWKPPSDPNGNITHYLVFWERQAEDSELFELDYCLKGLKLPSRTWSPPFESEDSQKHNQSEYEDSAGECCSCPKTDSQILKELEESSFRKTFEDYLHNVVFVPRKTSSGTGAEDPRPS
Insulin receptor (Homo sapiens), sequence (P06213 763-1382 limits assumed): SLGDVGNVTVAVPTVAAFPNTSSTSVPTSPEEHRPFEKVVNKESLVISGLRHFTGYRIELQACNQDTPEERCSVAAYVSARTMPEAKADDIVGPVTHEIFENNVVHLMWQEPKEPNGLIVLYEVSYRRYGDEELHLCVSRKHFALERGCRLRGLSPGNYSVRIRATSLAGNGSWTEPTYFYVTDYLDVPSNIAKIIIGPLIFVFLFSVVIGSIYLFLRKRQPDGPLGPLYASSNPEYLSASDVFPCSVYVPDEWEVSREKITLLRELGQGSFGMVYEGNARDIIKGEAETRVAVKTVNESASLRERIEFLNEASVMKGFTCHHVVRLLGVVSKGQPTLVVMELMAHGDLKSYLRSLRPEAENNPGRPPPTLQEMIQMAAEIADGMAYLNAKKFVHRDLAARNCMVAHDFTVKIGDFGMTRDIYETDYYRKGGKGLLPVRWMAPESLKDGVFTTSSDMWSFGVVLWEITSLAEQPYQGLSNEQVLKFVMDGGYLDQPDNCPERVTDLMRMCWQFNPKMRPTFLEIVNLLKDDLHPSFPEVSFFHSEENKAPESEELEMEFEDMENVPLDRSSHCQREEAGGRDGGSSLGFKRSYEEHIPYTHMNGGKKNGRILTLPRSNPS

With `CC(C)(C)c1cc(C=C(C#N)C#N)cc(Br)c1O` the inhibition [1] was 80%.

`CC[C@H](C)[C@H](NC(=O)[C@H](CC(=O)O)NC(C)=O)C(=O)N[C@@H](Cc1ccc(O)cc1)C(=O)NN(CCC(=O)O)C(=O)N[C@H](C(N)=O)[C@@H](C)O` (Ac-DIY[X2]T-NH2) showed an Activity [2] of 10%, a Retention_time [3] of 9.61 min and an Activity [4] of 110%. The Retention_time [5] was 6.41 min.

`CC[C@H](C)[C@H](NC(=O)[C@H](CC(=O)O)NC(C)=O)C(=O)NN(Cc1ccc(O)c(O)c1)C(=O)N[C@@H](CCC(=O)O)C(=O)N[C@H](C(N)=O)[C@@H](C)O` (Ac-DI[X1]ET-NH2) showed an Activity [2] of 30%, a Retention_time [3] of 8.9 min and an Activity [4] of 128%. The Retention_time [5] was 6.33 min.

Work on `CC[C@H](C)[C@H](NC(=O)[C@H](CC(=O)O)NC(C)=O)C(=O)NN(Cc1ccccc1)C(=O)N[C@@H](CCC(=O)O)C(=O)N[C@H](C(N)=O)[C@@H](C)O` (Ac-DI[azaPhe]ET-NH2) yielded a Retention_time [3] of 11.76 min, an Activity [4] of 67% and a Retention_time [5] of 7.76 min.

With `CC[C@H](C)[C@H](NC(=O)[C@H](CC(=O)O)NC(C)=O)C(=O)NN(Cc1ccc(O)cc1)C(=O)N[C@@H](CCC(=O)O)C(=O)N[C@H](C(N)=O)[C@@H](C)O` (Ac-DI[azaTyr]ET-NH2) the inhibition [1] was 50%, the Retention_time [3] was 9.95 min and the Activity [4] was 40%. For the same compound, the Retention_time [5] was 6.68 min.

Compound `CC(=O)N[C@@H](CC(=O)O)C(=O)NN(C)C(=O)N[C@@H](Cc1ccc(O)cc1)C(=O)N[C@@H](CCC(=O)O)C(=O)N[C@H](C(N)=O)[C@@H](C)O` (Ac-D[AzaAla]YET-NH2) has a Retention_time [3] of 7.42 min, an Activity [4] of 74% and a Retention_time [5] of 5.26 min.

Work on `CC[C@H](C)N(NC(=O)[C@H](CC(=O)O)NC(C)=O)C(=O)N[C@@H](Cc1ccc(O)cc1)C(=O)N[C@@H](CCC(=O)O)C(=O)N[C@H](C(N)=O)[C@@H](C)O` (Ac-D[X3]YET-NH2) yielded a Retention_time [3] of 6.97 min, an Activity [4] of 73% and a Retention_time [5] of 5.13 min.

`CC(=O)N[C@@H](CC(=O)O)C(=O)NNC(=O)N[C@@H](Cc1ccc(O)cc1)C(=O)N[C@@H](CCC(=O)O)C(=O)N[C@H](C(N)=O)[C@@H](C)O` (Ac-D[azaGly]YET-NH2) showed a Retention_time [3] of 6.99 min, an Activity [4] of 61% and a Retention_time [5] of 5.04 min.

For Ac-DIFET-NH2, the inhibition [6] was 20% and the Activity [4] was 84%.

Ac-DIYET-NH2 showed an inhibition [1] of less than 10%, an Activity [4] of 82% and an inhibition [7] of 80%.
